# Screening data deposited in PubChem BioAssay by several laboratories.
# CSN inh = inhibitors of human CSN-mediated cullin deneddylation. Q92905. Purified CSN, SCF-Nedd8-OG deneddylation, fluorescence polarization. inhibition, % at 12.5 µM. 360,000 compounds, 0.38% hits. AID 651999;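 active = pattern-corrected inhibition above about 35%, with an unprinted fluorescence ratio check between 0.5 and 1.5, limit read from the data, passing the limit was not always enough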;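 also: 0% = enzyme with substrate and 100% = substrate without enzyme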
# Target sequence (Q92905 whole entry, looked up, one chain of several): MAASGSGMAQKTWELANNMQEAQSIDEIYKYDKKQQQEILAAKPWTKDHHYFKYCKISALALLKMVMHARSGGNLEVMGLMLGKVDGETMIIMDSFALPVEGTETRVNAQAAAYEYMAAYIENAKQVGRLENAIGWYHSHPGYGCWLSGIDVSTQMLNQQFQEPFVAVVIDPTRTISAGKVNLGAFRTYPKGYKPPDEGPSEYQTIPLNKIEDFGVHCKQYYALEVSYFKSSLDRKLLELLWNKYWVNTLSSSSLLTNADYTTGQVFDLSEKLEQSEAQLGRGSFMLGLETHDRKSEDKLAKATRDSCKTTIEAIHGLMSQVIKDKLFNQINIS
#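 test system = HEK293T-derived human Csn5 enzyme | amount = 0.24 nM Csn5 enzyme, final concentration | medium = Tris/NaCl/DTT buffer, pH 7.5 | schedule = 90 min reaction at room temperature | signal = FP | evaluation = inhibition of Csn5 cleavage, % | compound dosing = single dose of 12.5 µM compound with 0.25% DMSO | probe or stimulus = 10 nM SCFSkp2-Nedd8OG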
# Rev-erbA mod = modulators of human Rev-erb alpha DNA binding; P20393; Rev-erbα–FITC-DNA binding, fluorescence polarization, 90 min; activity, % at 10 µM; 370,000 compounds, 0.79% hits;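 active = activity above about 14%, limit read from the data; passing the limit was not always enough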;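 also: 0% = DMSO wells with 35 nM protein and 100% = DMSO wells with 750 nM protein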
# TPT1 inhibitor = C. albicans TPT1 enzyme inhibition; recombinant caTPT1, FP RNA substrate dephosphorylation; inhibition, % at 5 µM; 300,000 compounds, 0.81% hits;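 active = inhibition above the mean of all tested compounds plus 3 SD, set per screening campaign, cut at about 24% in these data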;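 also: plate controls were DMSO alone for no effect and ferristatin control at 100 nM for full effect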
# HNF4A DNA FP = change in binding of human HNF4 alpha to DNA; P41235; activity change, % at 10 µM; 360,000 compounds, 0.3% hits; HNF4a-FITC DNA binding, fluorescence polarization, 1 h; in the data active = activity change above about 30%, passing the limit was not always enough
# Rev-erbA confirm = Rev-erb alpha (human) modulation, hit confirmation. shares compounds with Rev-erbA mod. Rev-erb alpha FITC-DNA binding, fluorescence polarization, 90 min. activation, % at 25 µM. 3,000 compounds, 61% hits;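 active = activation at or above a set limit, or at least 3 SD above the negative control mean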;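 also: 0% = 35 nM protein with DMSO and 100% = 750 nM protein high control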
# RORg counter = counter-screen for Rev-erb alpha modulators: RORgamma DNA binding; shares compounds with Rev-erbA mod; purified RORgamma protein-FITC-DNA binding, fluorescence polarization; AID 1259320; 910 compounds, 8% hits; IC50, µM;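 active = Compounds whose fitted half-maximal concentration for disrupting protein-DNA binding is below 10 micromolar; the record names Rev-erb in its text, so the target is in doubt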
# The depositor's hits bear a star; i = inactive; / = no result given. Rows were chosen to be rich in hits. Some 1.7% of all compounds tested hit in one or more screens of this group.
SMILES,CSN inh,Rev-erbA mod,TPT1 inhibitor,HNF4A DNA FP,Rev-erbA confirm,others
Cc1ccc(C(=O)NC(=S)Nc2ccc(-c3cc4ccccc4oc3=O)cc2)c(C)c1,3.1,67.9*,-0.1,-0.1,18.0*,
Cc1ccc2cc(CN(c3ccccc3)S(=O)(=O)c3ccccc3)c(=O)[nH]c2c1,0.4,30.9*,-3.7,-1.0,4.7,
Cc1ccc2nsnc2c1NC(=O)Cc1ccc(Cl)cc1,4.8,50.8*,7.7,-4.0,12.9,
Cc1nc(SCc2nc3ccccc3[nH]2)c2oc3cc(Br)ccc3c2n1,23.1,46.4*,/,14.6,53.2*,RORg counter=>40
COCc1cc(N2CCN(C(=O)OC(C)(C)C)C[C@@H]2C)ccc1N1CC[C@@H](O)C1,/,2.8,/,/,/,
CCn1ncc(Br)c1C(=O)Nc1cc(C(=O)OC)ccc1C(=O)OC,-1.1,44.8*,-0.3,5.0,24.2*,
CCCCNc1c(-c2ccc(Sc3ccc(OC)cc3)cc2)nc2cc(C)ccn12,5.6,21.2*,/,-1.5,11.3,
COc1ccc(C(=O)OCC(=O)Nc2nc3c(F)c(F)c(F)cc3s2)cc1OC,-7.6,19.9*,2.7,5.8,3.1,
CCCCN=C(N)NC(=O)c1ccccc1,/,4.4,/,/,/,
CC(=O)Nc1ccc(-c2cc(-c3ccc(NC(C)=O)cc3)nc(-c3ccccc3)n2)cc1,-0.6,41.4*,-6.1,5.3,23.8*,
Cc1ccc(-c2csc3nc[nH]c(=S)c23)cc1,-2.3,6.0,1.9,1.1,/,
COC(=O)[C@]12CCCCC=C1N(Cc1ccc(OC)cc1)C(=O)[C@@H]2CC(=O)N1CCN(C(=O)c2ccco2)CC1,/,-4.4,/,/,/,
CCn1c2ccccc2c2cc(NC(=O)COC(=O)c3ccc(F)cc3Cl)ccc21,/,-1.6,/,/,/,
Cc1cc(C)cc(NC(=S)/C(=C(\[O-])c2ccc(Cl)cc2Cl)[n+]2ccc(C(C)(C)C)cc2)c1,5.6,36.4*,-0.8,2.9,30.9*,RORg counter=7.87*
CCCC(=O)N=c1sc2c(OC)ccc(OC)c2n1C,6.3,39.6*,1.3,3.0,16.9,
CC(C)(C)CNC(=O)c1ccc2c(c1)S(=O)(=O)c1cc(Cl)ccc1C2=O,4.1,-1.1,/,-4.6,/,
CC(C)(C)NC(=O)C(c1ccnc2ccccc12)n1c(=O)c(-c2ccco2)nc2ccccc21 (centres undefined),7.7,7.6,/,16.8,/,
Clc1ccc(-c2cnc(Oc3ccccc3)nc2)cc1,-1.4,5.1,-2.0,-3.2,/,
Cc1cc(C)cc(C(=O)NC(=S)Nc2ccc(-c3cc4ccccc4oc3=O)cc2)c1,-4.8,70.0*,-1.5,3.1,36.1*,
CC(C)c1[nH]nc2c1C(c1ccc3c(c1)OCO3)NC2=O (centres undefined),/,22.5*,/,/,-5.2,
CCOC(=O)[C@@]12CCCC3=C1N(CCC3)C(=O)[C@H]2CC(=O)N1CCCC1,/,3.2,/,/,/,
CC1CC1C(=O)Nc1nc(-c2cccs2)c(-c2cccs2)s1 (centres undefined),1.9,53.4*,2.0,-0.7,74.8*,RORg counter=i
Cc1cc(NC(=O)CSc2cc(C)c3ccccc3n2)no1,-0.9,22.6*,/,-2.3,3.8,
COc1ccccc1/C=N/NC(=O)COCC(=O)N/N=C/c1ccccc1OC,0.0,0.9,-0.3,2.4,/,
CC(=O)c1ccc(N2CCN(S(=O)(=O)c3cc(-c4cc(C)no4)ccc3C(C)C)CC2)cc1,9.5,25.8*,3.6,0.9,21.6*,
SMILES,CSN inh,Rev-erbA mod,TPT1 inhibitor,HNF4A DNA FP,Rev-erbA confirm,others
CCOC(=O)C1=CCN(S(=O)(=O)c2ccc([N+](=O)[O-])cc2)C1c1ccc(C)cc1 (centres undefined),/,-1.1,/,/,/,
O=C1c2ccccc2C(=O)N1c1ccc(Br)c2cccnc12,-0.4,1.6,-2.7,-3.3,/,
Cc1cc(C)cc(NC(=O)CCc2nc3sc4c(c3c(=O)[nH]2)CCCC4)c1,11.4,29.5*,10.6,7.8,7.6,
CCCCNC(=O)C1(C)CCN1C(=O)Cc1cccc2ccccc12 (centres undefined),-1.1,-2.4,/,1.1,/,
NC1=NC(=O)/C(=C/c2ccc(Br)cc2)S1,-0.9,5.1,-2.4,-3.9,/,
CCCC1CCC2(CCCN2CCOC(=O)Nc2ccc(OC)cc2)CC1 (centres undefined),/,-3.1,/,/,/,
O=S1(=O)c2ccc(N3CCSCC3)cc2Oc2ccccc2CN1Cc1cn(Cc2cccc(C(F)(F)F)c2)nn1,/,17.7*,/,/,10.5,
CN(C)c1ccc(P(=O)(Nc2ccc([N+](=O)[O-])cc2)N2CCOCC2)c(NC(=O)c2cccs2)c1 (centres undefined),-13.2,-5.7,10.9,-0.3,/,
COc1ccc(OCc2nn3c(-c4ccccc4)nnc3s2)cc1,/,-1.8,/,/,/,
COc1ccc(CNC(=O)CSc2nc(-c3ccccc3)cc(-c3cccs3)c2C#N)cc1,-0.3,8.5,2.3,5.0,/,
O=C(Nc1ccc(N2C(=O)[C@@H]3[C@H](C2=O)[C@@H]2C=C[C@H]3C2)c(Cl)c1)c1ccccn1,/,0.9,/,/,/,
CCCCN1CCN(C(=O)c2cn(C(C)c3ccccc3)nn2)CC1 (centres undefined),/,-1.4,/,/,/,
Cc1ccccc1C(=O)N1CCN(c2ccc(NC(=O)c3ccccc3[N+](=O)[O-])cc2)CC1,-3.8,-2.7,-2.8,0.5,/,
Nc1[nH]c(C(=O)c2ccccc2)c(-c2ccccn2)c1C(=O)c1c[nH]c2ccc(Br)cc12,/,1.7,/,/,/,
CC1(C)CC(=O)C=C(c2ccc(COC(=O)c3ccc(Br)cc3)cc2)C1=O,/,3.4,/,/,/,
CCCn1c(C(C)C)n[nH]c1=S,-1.4,4.2,-2.9,-0.5,/,
Cc1ccc2[nH]c(=O)c3cc(C(=O)N(C)c4ccc(C)c(C)c4)sc3c2c1,4.9,9.7,2.1,1.5,/,
O=C(CSc1ncnc2c1oc1ccccc12)Nc1ccccc1F,3.2,606.2*,1.8,0.3,615.7*,RORg counter=>40
CCN1C(=O)/C(=C/c2cn(C)nc2C)SC1=S,4.8,-4.6,4.5,-0.4,/,
CC(C)CCNC(=O)c1cc2c(=O)[nH]c3ccccc3c2s1,1.5,30.3*,-0.9,-3.5,22.2*,
COc1ccc(C(=O)OCCN2CCN(C3CN(Cc4cn(Cc5cccc(F)c5)nn4)S(=O)(=O)C3)CC2)cc1OC (centres undefined),/,-1.7,/,/,/,
CCC(=O)N1CCCC(C)(C(=O)Nc2ccc3scnc3c2)C1 (centres undefined),-0.8,18.8*,/,4.1,3.2,
COc1ccc(OC)c(C(=O)CSc2nc3c(c(=O)n(C)c(=O)n3C)n2C(C)C)c1,6.2,37.4*,/,0.4,4.5,
Cc1ccccc1OCCC(=O)Nc1ccc2c(C)cc(=O)oc2c1,-3.4,23.1*,1.6,-0.1,6.3,
COC(=O)c1cc(C)nc2c1c(C)nn2-c1ccccc1,1.3,-0.4,/,0.2,/,
Cn1c(SCC(=O)Nc2ccccc2F)nnc1-c1cc2ccccc2o1,-4.0,25.5*,-5.3,0.8,15.7,
